Measurements: publication PMC11847724 (Neoplasia (New York, N.Y.), 2025)
Read-outs that look alike come from different tables or passages of the source.

Test system: participants with advanced or metastatic solid tumors
Assay type: in vivo, human
Outline: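 Open-label, first-in-human 3 + 3 escalation in adults with recurrent, locally advanced or metastatic solid tumors lacking standard therapy. Test compound was given orally once daily from 25 up to 700 mg/day (modified Fibonacci steps) in 28-day cycles for 6 to 8 cycles, with no intrapatient escalation. The safety population was everyone dosed at least once. AEs were coded by MedDRA and graded by NCI CTCAE v4.03. DLT was assessed in cycle 1, and MTD was the highest dose with DLT in under one-third of a cohort.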

CNC(=O)c1ccccc1Nc1nc(Nc2ccc3c(c2OC)CCC[C@H](N2CCN(CCO)CC2)C3)ncc1Cl [ESK-440]
AE: Cough (25 mg/day (n = 3)): 1 (33) Number (%) of participants | AE: Decreased appetite (25 mg/day (n = 3)): 0 Number (%) of participants | AE: Diarrhea (25 mg/day (n = 3)): 1 (33) Number (%) of participants | AE: Edema peripheral (25 mg/day (n = 3)): 0 Number (%) of participants | AE: Fatigue (25 mg/day (n = 3)): 0 Number (%) of participants | AE: Nausea (25 mg/day (n = 3)): 1 (33) Number (%) of participants | AE: Pyrexia (25 mg/day (n = 3)): 0 Number (%) of participants | AE: Vomiting (25 mg/day (n = 3)): 0 Number (%) of participants | Any AE (25 mg/day (n = 3)): 3 (100) Number (%) of participants | Deaths (25 mg/day (n = 3)): 1 (33) Number (%) of participants | Grade 3-5 AE (25 mg/day (n = 3)): 3 (100) Number (%) of participants | Other serious AEs (25 mg/day (n = 3)): 2 (67) Number (%) of participants | Treatment-related AE (25 mg/day (n = 3)): 1 (33) Number (%) of participants | Withdrawn from treatment due to AE (25 mg/day (n = 3)): 1 (33) Number (%) of participants | AE: Cough (50 mg/day (n = 3)): 0 Number (%) of participants | AE: Decreased appetite (50 mg/day (n = 3)): 0 Number (%) of participants | AE: Diarrhea (50 mg/day (n = 3)): 0 Number (%) of participants | AE: Edema peripheral (50 mg/day (n = 3)): 0 Number (%) of participants | AE: Fatigue (50 mg/day (n = 3)): 1 (33) Number (%) of participants | AE: Nausea (50 mg/day (n = 3)): 1 (33) Number (%) of participants | AE: Pyrexia (50 mg/day (n = 3)): 1 (33) Number (%) of participants | AE: Vomiting (50 mg/day (n = 3)): 0 Number (%) of participants | Any AE (50 mg/day (n = 3)): 2 (67) Number (%) of participants | Deaths (50 mg/day (n = 3)): 0 Number (%) of participants | Grade 3-5 AE (50 mg/day (n = 3)): 1 (33) Number (%) of participants | Other serious AEs (50 mg/day (n = 3)): 1 (33) Number (%) of participants | Treatment-related AE (50 mg/day (n = 3)): 1 (33) Number (%) of participants | Withdrawn from treatment due to AE (50 mg/day (n = 3)): 0 Number (%) of participants | AE: Cough (100 mg/day (n = 4)): 0 Number (%) of participants | AE: Decreased appetite (100 mg/day (n = 4)): 0 Number (%) of participants | AE: Diarrhea (100 mg/day (n = 4)): 0 Number (%) of participants | AE: Edema peripheral (100 mg/day (n = 4)): 1 (25) Number (%) of participants | AE: Fatigue (100 mg/day (n = 4)): 3 (75) Number (%) of participants | AE: Nausea (100 mg/day (n = 4)): 0 Number (%) of participants | AE: Pyrexia (100 mg/day (n = 4)): 1 (25) Number (%) of participants | AE: Vomiting (100 mg/day (n = 4)): 0 Number (%) of participants | Any AE (100 mg/day (n = 4)): 4 (100) Number (%) of participants | Deaths (100 mg/day (n = 4)): 1 (25) Number (%) of participants | Grade 3-5 AE (100 mg/day (n = 4)): 2 (50) Number (%) of participants | Other serious AEs (100 mg/day (n = 4)): 2 (50) Number (%) of participants | Treatment-related AE (100 mg/day (n = 4)): 2 (50) Number (%) of participants | Withdrawn from treatment due to AE (100 mg/day (n = 4)): 1 (25) Number (%) of participants | AE: Cough (150 mg/day (n = 3)): 1 (33) Number (%) of participants | AE: Decreased appetite (150 mg/day (n = 3)): 1 (33) Number (%) of participants | AE: Diarrhea (150 mg/day (n = 3)): 1 (33) Number (%) of participants | AE: Edema peripheral (150 mg/day (n = 3)): 1 (33) Number (%) of participants | AE: Fatigue (150 mg/day (n = 3)): 2 (67) Number (%) of participants | AE: Nausea (150 mg/day (n = 3)): 0 Number (%) of participants | AE: Pyrexia (150 mg/day (n = 3)): 1 (33) Number (%) of participants | AE: Vomiting (150 mg/day (n = 3)): 0 Number (%) of participants | Any AE (150 mg/day (n = 3)): 3 (100) Number (%) of participants | Deaths (150 mg/day (n = 3)): 0 Number (%) of participants | Grade 3-5 AE (150 mg/day (n = 3)): 1 (33) Number (%) of participants | Other serious AEs (150 mg/day (n = 3)): 1 (33) Number (%) of participants | Treatment-related AE (150 mg/day (n = 3)): 3 (100) Number (%) of participants | Withdrawn from treatment due to AE (150 mg/day (n = 3)): 0 Number (%) of participants | AE: Cough (250 mg/day (n = 4)): 1 (25) Number (%) of participants | AE: Decreased appetite (250 mg/day (n = 4)): 2 (50) Number (%) of participants | AE: Diarrhea (250 mg/day (n = 4)): 2 (50) Number (%) of participants | AE: Edema peripheral (250 mg/day (n = 4)): 2 (50) Number (%) of participants | AE: Fatigue (250 mg/day (n = 4)): 3 (75) Number (%) of participants | AE: Nausea (250 mg/day (n = 4)): 3 (75) Number (%) of participants | AE: Pyrexia (250 mg/day (n = 4)): 0 Number (%) of participants | AE: Vomiting (250 mg/day (n = 4)): 3 (75) Number (%) of participants | Any AE (250 mg/day (n = 4)): 4 (100) Number (%) of participants | Deaths (250 mg/day (n = 4)): 1 (25) Number (%) of participants | Grade 3-5 AE (250 mg/day (n = 4)): 1 (25) Number (%) of participants | Other serious AEs (250 mg/day (n = 4)): 1 (25) Number (%) of participants | Treatment-related AE (250 mg/day (n = 4)): 4 (100) Number (%) of participants | Withdrawn from treatment due to AE (250 mg/day (n = 4)): 0 Number (%) of participants | AE: Cough (350 mg/day (n = 4)): 1 (25) Number (%) of participants | AE: Decreased appetite (350 mg/day (n = 4)): 2 (50) Number (%) of participants | AE: Diarrhea (350 mg/day (n = 4)): 1 (25) Number (%) of participants | AE: Edema peripheral (350 mg/day (n = 4)): 0 Number (%) of participants | AE: Fatigue (350 mg/day (n = 4)): 2 (50) Number (%) of participants | AE: Nausea (350 mg/day (n = 4)): 2 (50) Number (%) of participants
